Measured values from ChEMBL document CHEMBL3351861, “New synthetic sulfone derivatives inhibit growth, adhesion and the leucine arylamidase APE2 gene expression of Candida albicans in vitro” (2015).
In brackets after ≈: the same amount, converted by molar mass.

Columns and labels:
[1] = tested on: Candida albicans; assay: Antifungal activity against Candida albicans CAI4 expressing delta-cph1/delta-efg1 (EFG1) gene assessed as growth inhibition at by CLSI M27-A3 method; format: functional
[2] = tested on: Candida albicans; assay: Antifungal activity against Candida albicans 90028 assessed as growth inhibition at 2 ug/ml by CLSI M27-A3 method; format: functional; conditions: read-out: GI
How it was run: (§1)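 CLSI M27-A3 broth microdilution in RPMI, read after 48 h. Strains pre-grown 18 h in YEPD at 30°C. Final inoculum 0.5×10^2–2.5×10^3 cells/ml. Two-fold dilutions in RPMI came from a 1600 µg/ml stock in water with 9% DMSO; final DMSO was 0.09%. OD405 read, % inhibition = 100 − (CTW−SCW)/(GCW−SCW). Triplicate on three occasions, mean±SD.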

[3] = tested on: Candida albicans; assay: Inhibition of cell adhesion of compound pre-treated Candida albicans CAI4 expressing delta-efg1 gene to human Caco2 cells assessed as cell adhesion level at 8 ug/ml pre-incubated for 18 hrs by colony counting method (reference value: 2.1 +/- 3.52%); format: functional, Caco-2; parameters: scale not given: the % may be the effect or the level left
[4] = tested on: Candida albicans; assay: Inhibition of cell adhesion of compound pre-treated Candida albicans CAI4 expressing delta-efg1 gene to human Caco2 cells assessed as cell adhesion level at 2 ug/ml pre-incubated for 18 hrs by colony counting method (reference value: 2.1 +/- 3.52%); format: functional, Caco-2; parameters: scale not given: the % may be the effect or the level left
[5] = tested on: Candida albicans; assay: Antifungal activity against Candida albicans CAI4 expressing delta-cph1/delta-efg1 (EFG1) gene assessed as growth inhibition at 2 ug/ml by CLSI M27-A3 method; format: functional; conditions: read-out: GI; how it was run: as §1
[6] = tested on: Candida albicans; assay: Inhibition of cell adhesion of compound pre-treated Candida albicans CAI4 expressing delta-efg1/delta-cph1 gene to human Caco2 cells assessed as cell adhesion level at 8 ug/ml pre-incubated for 18 hrs by colony counting method (reference value: 1.22 +/- 0.78%); format: functional, Caco-2; parameters: scale not given: the % may be the effect or the level left
[7] = tested on: Candida albicans; assay: Antifungal activity against Candida albicans CAI4 expressing delta-efg1 gene assessed as growth inhibition at 8 ug/ml by CLSI M27-A3 method; format: functional; conditions: read-out: GI
How it was run: (§2)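 CLSI M27-A3 broth microdilution in RPMI. Final inoculum 0.5×10^2 to 2.5×10^3 cells/ml. Seven two-fold concentrations from 0.25 to 16 µg/ml, with DMSO held at 0.09% (v/v) in all wells. Compound-free growth controls and sterility controls are run for each strain. […] Triplicate on three occasions.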

[8] = tested on: Candida albicans; assay: Antifungal activity against Candida albicans CAI4 expressing delta-efg1 gene assessed as growth inhibition at 0.25 ug/ml by CLSI M27-A3 method; format: functional; conditions: read-out: GI; how it was run: as §1
[9] = tested on: Candida albicans; assay: Antifungal activity against Candida albicans CAI4 expressing delta-cph1 gene assessed as growth inhibition at by CLSI M27-A3 method; format: functional
[10] = tested on: Candida albicans; assay: Inhibition of cell adhesion of compound pre-treated Candida albicans CAI4 expressing delta-cph1 (CPH1) gene to human Caco2 cells assessed as cell adhesion level at 2 ug/ml pre-incubated for 18 hrs by colony counting method (reference value: 5.37 +/- 12.4%); format: functional, Caco-2; parameters: scale not given: the % may be the effect or the level left
[11] = tested on: Candida albicans; assay: Antifungal activity against Candida albicans CAI4 expressing delta-cph1/delta-efg1 gene assessed as growth inhibition at 0.5 ug/ml by CLSI M27-A3 method; format: functional; conditions: read-out: GI; how it was run: as §1
[12] = tested on: Candida albicans; assay: Antifungal activity against Candida albicans CAI4 expressing delta-cph1/delta-efg1 (EFG1) gene assessed as growth inhibition at 0.25 ug/ml by CLSI M27-A3 method; format: functional; conditions: read-out: GI; how it was run: as §1
[13] = tested on: Candida albicans; assay: Antifungal activity against Candida albicans CAI4 expressing delta-cph1 gene assessed as growth inhibition at 0.5 ug/ml by CLSI M27-A3 method; format: functional; conditions: read-out: GI; how it was run: as §1
[14] = tested on: Candida albicans; assay: Antifungal activity against Candida albicans CAI4 expressing delta-efg1 (EFG1) gene assessed as growth inhibition at 16 ug/ml by CLSI M27-A3 method; format: functional; conditions: read-out: GI; how it was run: as §1
[15] = tested on: Candida albicans; assay: Antifungal activity against Candida albicans CAI4 expressing delta-cph1/delta-efg1 gene assessed as growth inhibition at by CLSI M27-A3 method; format: functional
[16] = tested on: Candida albicans; assay: Antifungal activity against Candida albicans CAI4 expressing delta-cph1 (CPH1) gene assessed as growth inhibition at 4 ug/ml by CLSI M27-A3 method; format: functional; conditions: read-out: GI; how it was run: as §1
[17] = tested on: Candida albicans; assay: Antifungal activity against Candida albicans CAI4 expressing delta-cph1/delta-efg1 (EFG1) gene assessed as growth inhibition at 4 ug/ml by CLSI M27-A3 method; format: functional; conditions: read-out: GI; how it was run: as §1
[18] = tested on: Candida albicans; assay: Inhibition of cell adhesion of compound pre-treated Candida albicans CAI4 expressing delta-cph1 (CPH1) gene to human Caco2 cells assessed as cell adhesion level at 4 ug/ml pre-incubated for 18 hrs by colony counting method (reference value: 5.37 +/- 12.4%); format: functional, Caco-2; parameters: scale not given: the % may be the effect or the level left
[19] = tested on: Candida albicans; assay: Antifungal activity against Candida albicans CAI4 expressing delta-cph1/delta-efg1 gene assessed as growth inhibition at 4 ug/ml by CLSI M27-A3 method; format: functional; conditions: read-out: GI; how it was run: as §1
[20] = tested on: Candida albicans; assay: Inhibition of cell adhesion of compound pre-treated Candida albicans CAI4 expressing delta-efg1/delta-cph1 gene to human Caco2 cells assessed as cell adhesion level at 2 ug/ml pre-incubated for 18 hrs by colony counting method (reference value: 1.22 +/- 0.78%); format: functional, Caco-2; parameters: scale not given: the % may be the effect or the level left
[21] = tested on: Candida albicans; assay: Antifungal activity against Candida albicans CAI4 expressing delta-cph1 gene assessed as growth inhibition at 8 ug/ml by CLSI M27-A3 method; format: functional; conditions: read-out: GI; how it was run: as §1
[22] = tested on: Candida albicans; assay: Antifungal activity against Candida albicans CAI4 expressing delta-efg1 gene assessed as growth inhibition at 1 ug/ml by CLSI M27-A3 method; format: functional; conditions: read-out: GI; how it was run: as §2
[23] = tested on: Candida albicans; assay: Inhibition of cell adhesion of compound pre-treated Candida albicans 90028 to human Caco2 cells assessed as cell adhesion level at 8 ug/ml pre-incubated for 18 hrs by colony counting method (reference value: 1.58 +/- 0.67%); format: functional, Caco-2; parameters: scale not given: the % may be the effect or the level left
[24] = tested on: Candida albicans; assay: Antifungal activity against Candida albicans 90028 assessed as growth inhibition at 0.5 ug/ml by CLSI M27-A3 method; format: functional; conditions: read-out: GI; how it was run: as §1
[25] = tested on: Candida albicans; assay: Antifungal activity against Candida albicans CAI4 expressing delta-cph1/delta-efg1 gene assessed as growth inhibition at 0.25 ug/ml by CLSI M27-A3 method; format: functional; conditions: read-out: GI; how it was run: as §1
[26] = tested on: Candida albicans; assay: Inhibition of cell adhesion of compound pre-treated Candida albicans CAI4 expressing delta-cph1 gene to human Caco2 cells assessed as cell adhesion level at 4 ug/ml pre-incubated for 18 hrs by colony counting method (reference value: 1.6 +/- 0.65%); format: functional, Caco-2; parameters: scale not given: the % may be the effect or the level left
[27] = tested on: Candida albicans; assay: Inhibition of cell adhesion of compound pre-treated Candida albicans CAI4 expressing delta-cph1 gene to human Caco2 cells assessed as cell adhesion level at 8 ug/ml pre-incubated for 18 hrs by colony counting method (reference value: 1.6 +/- 0.65%); format: functional, Caco-2; parameters: scale not given: the % may be the effect or the level left
[28] = tested on: Candida albicans; assay: Antifungal activity against Candida albicans CAI4 expressing delta-cph1 (CPH1) gene assessed as growth inhibition at 8 ug/ml by CLSI M27-A3 method; format: functional; conditions: read-out: GI; how it was run: as §1
[29] = tested on: Candida albicans; assay: Inhibition of cell adhesion of compound pre-treated Candida albicans CAI4 expressing delta-cph1 gene to human Caco2 cells assessed as cell adhesion level at 2 ug/ml pre-incubated for 18 hrs by colony counting method (reference value: 1.6 +/- 0.65%); format: functional, Caco-2; parameters: scale not given: the % may be the effect or the level left
[30] = tested on: Candida albicans; assay: Antifungal activity against Candida albicans CAI4 expressing delta-cph1 gene assessed as growth inhibition at 4 ug/ml by CLSI M27-A3 method; format: functional; conditions: read-out: GI; how it was run: as §1
[31] = tested on: Candida albicans; assay: Antifungal activity against Candida albicans CAI4 expressing delta-cph1 gene assessed as growth inhibition at 1 ug/ml by CLSI M27-A3 method; format: functional; conditions: read-out: GI; how it was run: as §1

Structure (SMILES)	MIC90 [1] [µg/mL]	inhibition of growth at 2 µg/mL [2] [%]	Activity [3] [%]	Activity [4] [%]	inhibition of growth at 2 µg/mL [5] [%]	Activity [6] [%]	inhibition of growth at 8 µg/mL [7] [%]	inhibition of growth at 0.25 µg/mL [8] [%]	MIC90 [9] [µg/mL]	Activity [10] [%]	inhibition of growth at 0.5 µg/mL [11] [%]	inhibition of growth at 0.25 µg/mL [12] [%]	inhibition of growth at 0.5 µg/mL [13] [%]	inhibition of growth at 16 µg/mL [14] [%]	MIC90 [15] [µg/mL]	inhibition of growth at 4 µg/mL [16] [%]	inhibition of growth at 4 µg/mL [17] [%]	Activity [18] [%]	inhibition of growth at 4 µg/mL [19] [%]	Activity [20] [%]	other results
O=[N+]([O-])c1cc(S(=O)(=O)C(Cl)Cl)ccc1Cl	16 (≈ 52.5 µM)	99.5	0.69	1.1	99.2	0.48	99.4	99.1	16 (≈ 52.5 µM)	1.43	99.1	98.8	99.1	99.2	16 (≈ 52.5 µM)	98.7	99.3	1.28	99.2	0.47	inhibition of growth at 8 µg/mL [21]: 99.2%; inhibition of growth at 1 µg/mL [22]: 99.4%; Activity [23]: 2.05%; inhibition of growth at 0.5 µg/mL [24]: 99.1%; inhibition of growth at 0.25 µg/mL [25]: 99%; Activity [26]: 0.99%; Activity [27]: 0.8%; inhibition of growth at 8 µg/mL [28]: 99.4%; Activity [29]: 0.8%; inhibition of growth at 4 µg/mL [30]: 99.1%; inhibition of growth at 1 µg/mL [31]: 99.3%
O=[N+]([O-])c1cc(S(=O)(=O)C(Cl)(Cl)Br)ccc1Cl	16 (≈ 41.7 µM)	98.9	0.49	0.9	99.3	0.38	99.5	98.4	16 (≈ 41.7 µM)	2.38	98.6	96.5	97.4	99.5	16 (≈ 41.7 µM)	99.7	99.5	1.39	99	0.78	inhibition of growth at 8 µg/mL [21]: 99.3%; inhibition of growth at 1 µg/mL [22]: 98.5%; Activity [23]: 2.2%; inhibition of growth at 0.5 µg/mL [24]: 98.7%; inhibition of growth at 0.25 µg/mL [25]: 98.3%; Activity [26]: 0.55%; Activity [27]: 0.35%; inhibition of growth at 8 µg/mL [28]: 99.8%; Activity [29]: 0.43%; inhibition of growth at 4 µg/mL [30]: 98.7%; inhibition of growth at 1 µg/mL [31]: 97.8%
